Measured values: ChEMBL document CHEMBL1152957, “Synthesis and biological evaluation of novel 4-azaindolyl-indolyl-maleimides as glycogen synthase kinase-3beta (GSK-3beta) inhibitors” (Bioorg Med Chem, 2009)
Active and inactive are the calls of the source. No cut-off for these calls is given here.

Assays:
[1] = target: T1, Glycogen synthase kinase-3 beta (Homo sapiens, UniProt P49841); assay: Inhibition of GSK3-beta in human SH-Sy5Y cells assessed as reduction of amyloid beta (25-35)-induced Tau hyperphosphorylation at Ser396 at 10 uM treated 1 hr before amyloid beta (25-35) challenge measured after 6 hrs by Western blotting; assay type: cell-based
Summary of the method: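 SH-SY5Y cells from ATCC kept in 1:1 DMEM:Ham's F12 with 10% FBS and penicillin/streptomycin under 5% CO2. Grown to about 80% confluence and serum-starved 12 h. Inhibitor added for 1 h, then amyloid beta 25–35 for 6 h. Lysed in SDS loading buffer and run on 10% SDS-PAGE. Western blot on PVDF with rabbit anti-Tau pS396 and ECL detection.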
Target sequence in this assay (P49841 whole entry, looked up): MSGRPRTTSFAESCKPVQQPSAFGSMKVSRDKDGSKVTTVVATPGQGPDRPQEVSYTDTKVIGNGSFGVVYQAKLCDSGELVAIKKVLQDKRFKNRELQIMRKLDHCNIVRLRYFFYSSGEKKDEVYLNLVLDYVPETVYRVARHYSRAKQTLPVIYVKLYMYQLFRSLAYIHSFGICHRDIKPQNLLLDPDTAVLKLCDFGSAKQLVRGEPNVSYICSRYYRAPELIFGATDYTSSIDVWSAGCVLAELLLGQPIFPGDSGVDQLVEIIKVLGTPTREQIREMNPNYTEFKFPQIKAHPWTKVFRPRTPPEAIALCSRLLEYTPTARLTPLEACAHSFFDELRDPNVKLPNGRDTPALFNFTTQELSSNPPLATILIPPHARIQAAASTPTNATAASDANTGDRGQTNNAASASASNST

[2] = target: T1, Glycogen synthase kinase-3 beta; assay: Inhibition of recombinant GST-GSK3beta expressed in Escherichia coli BL21 (DE3)
Target sequence in this assay (P49841 whole entry): as the sequence (P49841 whole entry, looked up) above

[3] = target: T2, Protein kinase C epsilon type (Homo sapiens, UniProt Q02156); assay: Inhibition of recombinant PKCE expressed in Bac-to Bac baculovirus system
T2 sequence (Q02156 whole entry): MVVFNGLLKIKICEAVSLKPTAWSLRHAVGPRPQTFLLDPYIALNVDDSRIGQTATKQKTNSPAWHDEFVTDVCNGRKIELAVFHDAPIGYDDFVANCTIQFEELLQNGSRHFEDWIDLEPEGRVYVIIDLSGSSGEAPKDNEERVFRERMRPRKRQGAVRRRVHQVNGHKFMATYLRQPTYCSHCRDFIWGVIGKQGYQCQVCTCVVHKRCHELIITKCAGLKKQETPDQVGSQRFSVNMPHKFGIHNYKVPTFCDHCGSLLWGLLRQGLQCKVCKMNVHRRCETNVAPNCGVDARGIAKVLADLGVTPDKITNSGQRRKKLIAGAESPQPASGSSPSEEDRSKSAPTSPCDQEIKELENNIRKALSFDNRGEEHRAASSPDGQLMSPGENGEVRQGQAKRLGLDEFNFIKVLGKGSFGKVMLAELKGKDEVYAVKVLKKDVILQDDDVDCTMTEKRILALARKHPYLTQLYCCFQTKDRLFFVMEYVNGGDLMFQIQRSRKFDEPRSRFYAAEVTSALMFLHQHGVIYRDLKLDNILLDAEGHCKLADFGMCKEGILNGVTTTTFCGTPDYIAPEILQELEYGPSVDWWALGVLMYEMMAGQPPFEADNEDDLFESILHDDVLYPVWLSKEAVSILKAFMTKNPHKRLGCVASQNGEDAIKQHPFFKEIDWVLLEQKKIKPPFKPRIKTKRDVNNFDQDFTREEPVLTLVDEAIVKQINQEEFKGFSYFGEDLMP

[4] = target: T3, Inhibitor of nuclear factor kappa-B kinase subunit beta (Homo sapiens, UniProt O14920); assay: Inhibition of recombinant IKK2 expressed in Bac-to Bac baculovirus system
T3 sequence (O14920 whole entry): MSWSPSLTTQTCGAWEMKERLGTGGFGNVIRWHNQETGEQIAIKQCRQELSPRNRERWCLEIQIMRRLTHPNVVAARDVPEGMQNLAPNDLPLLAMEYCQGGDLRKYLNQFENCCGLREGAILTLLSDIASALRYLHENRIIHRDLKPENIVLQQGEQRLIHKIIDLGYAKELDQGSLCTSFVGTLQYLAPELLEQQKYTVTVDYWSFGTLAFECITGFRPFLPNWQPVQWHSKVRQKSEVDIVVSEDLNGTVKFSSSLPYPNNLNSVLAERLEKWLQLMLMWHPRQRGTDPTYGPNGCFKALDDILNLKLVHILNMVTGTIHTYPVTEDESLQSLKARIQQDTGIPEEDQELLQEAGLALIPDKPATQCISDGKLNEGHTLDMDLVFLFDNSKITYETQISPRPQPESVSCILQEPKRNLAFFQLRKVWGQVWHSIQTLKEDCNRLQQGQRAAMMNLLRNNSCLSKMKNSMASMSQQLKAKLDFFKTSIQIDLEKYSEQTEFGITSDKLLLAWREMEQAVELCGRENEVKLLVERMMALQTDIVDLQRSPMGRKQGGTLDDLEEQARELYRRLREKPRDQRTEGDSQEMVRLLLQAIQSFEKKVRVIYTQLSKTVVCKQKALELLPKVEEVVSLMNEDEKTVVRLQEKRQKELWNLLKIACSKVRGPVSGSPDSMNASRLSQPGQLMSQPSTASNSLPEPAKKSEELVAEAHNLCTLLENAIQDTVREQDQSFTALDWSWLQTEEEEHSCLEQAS

Aurora kinase A = target: T4, Aurora kinase A (Homo sapiens, UniProt O14965); assay: Inhibition of recombinant Aurora A expressed in Escherichia coli
T4 sequence (O14965 whole entry): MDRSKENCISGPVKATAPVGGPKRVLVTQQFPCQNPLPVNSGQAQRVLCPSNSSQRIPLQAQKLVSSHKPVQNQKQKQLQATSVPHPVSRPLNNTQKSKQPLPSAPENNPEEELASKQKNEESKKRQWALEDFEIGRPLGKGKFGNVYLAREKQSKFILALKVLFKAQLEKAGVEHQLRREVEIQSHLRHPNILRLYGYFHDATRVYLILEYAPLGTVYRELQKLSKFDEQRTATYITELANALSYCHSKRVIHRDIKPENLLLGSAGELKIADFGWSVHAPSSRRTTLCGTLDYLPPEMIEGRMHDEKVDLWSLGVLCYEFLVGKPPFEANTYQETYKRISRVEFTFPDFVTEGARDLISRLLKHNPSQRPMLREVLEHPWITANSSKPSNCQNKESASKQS

[5] = target: Dual specificity mitogen-activated protein kinase kinase 1 (Homo sapiens, UniProt Q02750); assay: Inhibition of recombinant MEK1 expressed in Escherichia coli
[6] = target: Mitogen-activated protein kinase 3 (Homo sapiens, UniProt P27361); assay: Inhibition of recombinant ERK1 expressed in Escherichia coli
Chain of Mitogen-activated protein kinase 3 (P27361 whole entry): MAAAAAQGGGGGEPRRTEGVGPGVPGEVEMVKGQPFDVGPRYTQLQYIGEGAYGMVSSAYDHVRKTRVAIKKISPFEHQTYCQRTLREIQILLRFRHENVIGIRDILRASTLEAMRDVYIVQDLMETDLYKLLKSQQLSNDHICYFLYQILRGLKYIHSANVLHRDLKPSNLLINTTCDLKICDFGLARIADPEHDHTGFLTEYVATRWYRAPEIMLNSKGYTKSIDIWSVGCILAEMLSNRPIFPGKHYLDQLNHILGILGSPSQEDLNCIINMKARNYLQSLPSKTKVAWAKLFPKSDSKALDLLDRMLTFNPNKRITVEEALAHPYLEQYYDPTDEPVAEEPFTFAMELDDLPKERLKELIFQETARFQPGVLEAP

Chain of Dual specificity mitogen-activated protein kinase kinase 1 (Q02750 whole entry): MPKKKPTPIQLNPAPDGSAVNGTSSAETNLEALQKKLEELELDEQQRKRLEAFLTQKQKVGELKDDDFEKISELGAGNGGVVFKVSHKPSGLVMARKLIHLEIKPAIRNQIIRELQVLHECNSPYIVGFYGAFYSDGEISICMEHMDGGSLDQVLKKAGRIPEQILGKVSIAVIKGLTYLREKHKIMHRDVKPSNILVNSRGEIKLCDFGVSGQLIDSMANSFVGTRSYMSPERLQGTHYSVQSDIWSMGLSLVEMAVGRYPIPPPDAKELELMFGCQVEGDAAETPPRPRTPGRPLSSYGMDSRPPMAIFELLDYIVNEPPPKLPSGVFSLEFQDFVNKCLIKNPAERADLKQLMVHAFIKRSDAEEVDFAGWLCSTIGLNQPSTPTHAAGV

Compound: O=C1NC(=O)C(n2ccc3ncccc32)=C1c1cn(CCCCn2ccnc2)c2ccccc12
- Activity [1]: inactive
- IC50 [2]: 0.85 µM

Compound: O=C1NC(=O)C(n2ccc3ncccc32)=C1c1cn(CCCN2CCCCC2)c2ccccc12
- IC50 [2]: 12.4 µM

Compound: CN(C)CCCn1cc(C2=C(n3ccc4ncccc43)C(=O)NC2=O)c2ccccc21
- IC50 [2]: 13.6 µM

Compound: CN(C)CCCn1cc(C2=C(n3ccc4ncccc43)C(=O)NC2=O)c2ccc(Br)cc21
- IC50 [2]: 2.26 µM

Compound: COc1ccc2c(c1)c(C1=C(n3ccc4ncccc43)C(=O)NC1=O)cn2CCCN(C)C
- IC50 [2]: 22.5 µM

Compound: Cn1cc(C2=C(c3cn(CCN4CCOCC4)c4ccccc34)C(=O)NC2=O)c2ncccc21
- IC50 [2]: 0.9 µM

Compound: Cn1cc(C2=C(c3cn(CCCn4ccnc4)c4ccccc34)C(=O)NC2=O)c2ncccc21
- IC50 [2]: 0.66 µM

Compound: O=C1NC(=O)C(n2ccc3ncccc32)=C1c1cn(CCCn2ccnc2)c2ccc(Br)cc12
- Activity [1]: Active
- IC50 [2]: 0.14 µM
- IC50 [3]: > 40 µM
- IC50 [4]: > 40 µM
- IC50 (Aurora kinase A): > 40 µM
- IC50 [5]: > 40 µM
- IC50 [6]: > 40 µM

Compound: O=C1NC(=O)C(n2ccc3ncccc32)=C1c1c[nH]c2ccccc12
- IC50 [2]: 30.6 µM

Compound: O=C1NC(=O)C(n2ccc3ncccc32)=C1c1cn(CCCn2ccnc2)c2ccccc12
- IC50 [2]: 0.55 µM

Compound: Cn1cc(C2=C(c3cn(CCCO)c4ccccc34)C(=O)NC2=O)c2ncccc21
- IC50 [2]: 1.14 µM

Compound: O=C1NC(=O)C(n2ccc3ncccc32)=C1c1cn(CCCn2ccnc2)c2cc(Br)ccc12
- Activity [1]: inactive
- IC50 [2]: 0.95 µM

Compound: COc1ccc2c(c1)c(C1=C(n3ccc4ncccc43)C(=O)NC1=O)cn2CCCn1ccnc1
- Activity [1]: inactive
- IC50 [2]: 0.48 µM

Compound: O=C1NC(=O)C(n2ccc3ncccc32)=C1c1cn(CCCn2ccnc2)c2cc(F)ccc12
- IC50 [2]: 0.31 µM

Compound: O=C1NC(=O)C(n2ccc3ncccc32)=C1c1cn(CCn2ccnc2)c2ccccc12
- Activity [1]: inactive
- IC50 [2]: 0.26 µM
- IC50 [3]: > 40 µM
- IC50 [4]: > 40 µM
- IC50 (Aurora kinase A): > 40 µM
- IC50 [5]: > 40 µM
- IC50 [6]: > 40 µM

Compound: Cn1cc(C2=C(c3cn(CCCN4CCOCC4)c4ccccc34)C(=O)NC2=O)c2ncccc21
- Activity [1]: Active
- IC50 [2]: 0.76 µM
- IC50 [3]: > 40 µM
- IC50 [4]: > 40 µM
- IC50 (Aurora kinase A): > 40 µM
- IC50 [5]: > 40 µM
- IC50 [6]: > 40 µM

Compound: O=C1NC(=O)C(n2ccc3ncccc32)=C1c1cn(CCCN2CCOCC2)c2ccccc12
- IC50 [2]: 1.79 µM

Compound: O=C1C(c2cn(CCCn3ccnc3)c3ccccc23)=C(n2ccc3ncccc32)C(=O)N1c1ccccc1
- IC50 [2]: > 73.3 µM

Compound: CN(C)CCCn1cc(C2=C(n3ccc4ncccc43)C(=O)NC2=O)c2ccc(F)cc21
- IC50 [2]: 12.4 µM
